Laboratory results as given in ChEMBL document CHEMBL5120856, “New salicylic acid derivatives, double inhibitors of glycolate oxidase and lactate dehydrogenase, as effective agents decreasing oxalate production” (Eur J Med Chem, 2022).
Active and inactive are the calls of the source. The rule behind the calls is not given here.

What was measured:
2-Hydroxyacid oxidase 1 = target: T1, 2-Hydroxyacid oxidase 1 (Homo sapiens, UniProt Q9UJM8); experiment: Inhibition of N-terminal His-tagged human recombinant glycolate oxidase expressed in Escherichia coli BL21 (DE3) cells using glycolate as substrate preincubated for 10 mins followed by substrate addition and measured after 10 mins by Amplex red and horseradish peroxidase based fluorescence assay
T1 sequence (Q9UJM8 whole entry): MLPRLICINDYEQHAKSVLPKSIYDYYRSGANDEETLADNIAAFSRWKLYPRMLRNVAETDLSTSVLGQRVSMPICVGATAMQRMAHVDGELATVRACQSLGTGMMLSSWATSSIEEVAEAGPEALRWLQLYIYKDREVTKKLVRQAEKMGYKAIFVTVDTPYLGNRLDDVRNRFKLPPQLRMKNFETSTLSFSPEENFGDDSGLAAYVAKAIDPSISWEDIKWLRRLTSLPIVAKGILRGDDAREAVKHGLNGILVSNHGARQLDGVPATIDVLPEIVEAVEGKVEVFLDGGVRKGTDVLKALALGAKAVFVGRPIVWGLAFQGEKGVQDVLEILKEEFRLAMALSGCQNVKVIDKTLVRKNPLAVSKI

[1] = target: L-lactate dehydrogenase B chain (Homo sapiens, UniProt P07195); experiment: Inhibition of human recombinant LDHB using pyruvate as substrate preincubated for 10 mins followed by substrate addition and measured every 60 sec for 10 mins in the presence of NADH by fluorescence assay
L-lactate dehydrogenase B chain, sequence (P07195 whole entry): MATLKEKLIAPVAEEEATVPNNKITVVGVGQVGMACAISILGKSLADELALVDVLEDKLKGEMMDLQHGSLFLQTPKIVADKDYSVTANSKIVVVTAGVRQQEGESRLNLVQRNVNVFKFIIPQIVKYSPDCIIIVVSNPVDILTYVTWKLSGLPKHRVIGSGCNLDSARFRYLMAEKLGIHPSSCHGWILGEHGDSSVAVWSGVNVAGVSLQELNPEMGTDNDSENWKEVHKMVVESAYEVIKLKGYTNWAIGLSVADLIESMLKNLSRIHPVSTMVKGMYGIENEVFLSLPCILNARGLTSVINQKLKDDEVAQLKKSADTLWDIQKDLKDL

[2] = target: T2, 2-Hydroxyacid oxidase 1 (Homo sapiens) (UniProt Q9UJM8); experiment: Reversible inhibition of N-terminal His-tagged human recombinant glycolate oxidase expressed in Escherichia coli BL21 (DE3) cells assessed as enzyme recovery using glycolate as substrate at 10 times of IC50 concentration preincubated for 30 mins followed by substrate addition and measured every 60 sec for 15 mins by jump-dilution based Amplex red and horseradish peroxidase fluorescence assay; details: time 45.0 min
T2 sequence (whole entry): T1 sequence (Q9UJM8 whole entry)

[3] = target: T3, L-lactate dehydrogenase A chain (Homo sapiens, UniProt P00338); experiment: Non-competitive inhibition of human recombinant LDHA assessed as inhibition constant using varying concentration of pyruvate as substrate preincubated for 10 mins followed by substrate addition and measured every 60 sec for 10 mins in the presence of NADH by fluorescence assay
[4] = target: T3, L-lactate dehydrogenase A chain; experiment: Non-competitive inhibition of human recombinant LDHA assessed as decrease in Vmax with no effect on Km using pyruvate as substrate upto 20 uM
Hepatocyte [5] = experiment: Inhibition of GO/LDHA in hyperoxaluric-primary hepatocyte isolated from Agxt1 knockdown PH1 C57BL/6 mouse assessed as relative oxalate output at 10 uM measured at 24 hrs in the presence of glycolate relative to control; type: cell-based
How it was run: (§1)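 Agxt1-/- mouse primary hepatocytes cultured with 5 mM glycolate, inhibitor at 10 μM; extracellular oxalate measured by colorimetric kit 24 and 48 h after inhibitor addition; relative oxalate = oxalate with inhibitor over oxalate without inhibitor; negative values mean below detection limit; mean of three/four replicates ± SD.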

Hepatocyte [6] = experiment: Inhibition of GO/LDHA in hyperoxaluric-primary hepatocyte isolated from Agxt1 knockdown PH1 C57BL/6 mouse assessed as relative oxalate output at 10 uM measured at 48 hrs in the presence of glycolate relative to control; type: cell-based; how it was run: as §1
Hepatocyte [7] = experiment: Cytotoxicity against hyperoxaluric-primary hepatocyte isolated from Hoga1-knockdown PH3 C57BL/6 mouse assessed as cell death at 10 uM by MTS assay; type: toxicity, cell-based; details: hepatocytes, Hoga1-knockdown PH3, 10 µM
How it was run: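 Primary hepatocytes from Agxt1-/- (PH1, 5 mM glycolate), Grhpr-/- (PH2, 10 mM glycolate) or Hoga1-/- (PH3, 10 mM hydroxyproline) mice, incubated with inhibitor at 10 μM; viability followed through the oxalate assay by MTS tetrazolium method.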

[8] = target: T4, Prostaglandin G/H synthase 1 (Ovis aries, UniProt P05979); experiment: Inhibition of ovine COX-1 using arachidonic acid as substrate measured every 60 sec for 10 mins by fluorescence based assay
T4 sequence (P05979 whole entry): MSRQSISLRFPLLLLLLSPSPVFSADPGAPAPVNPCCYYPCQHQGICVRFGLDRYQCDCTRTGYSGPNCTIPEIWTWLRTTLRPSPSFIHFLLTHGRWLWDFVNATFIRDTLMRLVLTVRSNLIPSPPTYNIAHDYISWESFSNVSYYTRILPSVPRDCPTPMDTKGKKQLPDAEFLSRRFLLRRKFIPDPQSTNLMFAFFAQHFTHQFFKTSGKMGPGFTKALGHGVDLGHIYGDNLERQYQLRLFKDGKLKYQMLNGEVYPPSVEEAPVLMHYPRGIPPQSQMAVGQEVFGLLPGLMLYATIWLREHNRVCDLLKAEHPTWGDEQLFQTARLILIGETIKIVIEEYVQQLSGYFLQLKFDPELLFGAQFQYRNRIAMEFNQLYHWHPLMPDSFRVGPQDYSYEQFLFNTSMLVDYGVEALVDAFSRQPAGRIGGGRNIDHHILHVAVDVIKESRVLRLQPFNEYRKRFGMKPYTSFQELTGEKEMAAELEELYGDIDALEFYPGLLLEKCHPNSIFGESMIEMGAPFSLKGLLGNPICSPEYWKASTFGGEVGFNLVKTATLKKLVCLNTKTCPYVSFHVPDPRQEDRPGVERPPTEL

With `N.N.O=C(O)c1cc(-c2ccc(CN(Cc3ccccc3)Cc3ccc(-c4ccc(O)c(C(=O)O)c4)o3)o2)ccc1O` the IC50 (2-Hydroxyacid oxidase 1) was 1500 nM, the IC50 [1] was 200 nM and the inhibition [2] was “Active”. For the same molecule, the Ki [3] was 90 nM, the inhibition [4] was “Active” and the fold change (FC) (Hepatocyte [5]) was 0.66. The fold change (FC) (Hepatocyte [6]) was 0.76, the Activity (Hepatocyte [7]) was “Non-Toxic” and the IC50 [8] was 24 µM.
